hERG protect: hERG (human) protection from proarrhythmic block | CHO-hERG, FluxOR thallium flux, dofetilide IC70 present | 310,000 compounds, 0.51% hits | activation (rescue from dofetilide block), less the hit threshold, % at 10 µM | AID 1511;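 active = activation above the mean of controls blocked by dofetilide plus 5 SD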;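 also: thallium influx through hERG after potassium depolarization seen as dye fluorescence rise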
KCNK9 inh: blocks the human KCNK9 two-pore domain potassium channel; Q9NPC2; B-score at 10 µM; HEK293 KCNK9, FluxOR thallium flux fluorescence; stronger effect = lower value; 310,000 compounds, 1.2% hits;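 active = ratio B-score over 3 SD below the library mean, with starting fluorescence within 5 SD of its mean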;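 also: negative B-score means less thallium flux so channel inhibition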
Cl transport mod: KCC2 (human) Cl- transport modulation | KCC2 cells, thallium flux FluoZin-2 fluorescence | 190,000 compounds, 2.2% hits | B-score of Tl+ flux slope (higher = more flux/activation; lower = inhibition) at 10 µM;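 active = thallium flux slope and its plate-corrected score both differing from the plate sample mean at a set confidence after two filtering rounds, in either direction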;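 also: slope of fluorescence scaled to starting intensity during 10 to 20 s after thallium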
Target sequence (Q9H2X9 whole entry, looked up): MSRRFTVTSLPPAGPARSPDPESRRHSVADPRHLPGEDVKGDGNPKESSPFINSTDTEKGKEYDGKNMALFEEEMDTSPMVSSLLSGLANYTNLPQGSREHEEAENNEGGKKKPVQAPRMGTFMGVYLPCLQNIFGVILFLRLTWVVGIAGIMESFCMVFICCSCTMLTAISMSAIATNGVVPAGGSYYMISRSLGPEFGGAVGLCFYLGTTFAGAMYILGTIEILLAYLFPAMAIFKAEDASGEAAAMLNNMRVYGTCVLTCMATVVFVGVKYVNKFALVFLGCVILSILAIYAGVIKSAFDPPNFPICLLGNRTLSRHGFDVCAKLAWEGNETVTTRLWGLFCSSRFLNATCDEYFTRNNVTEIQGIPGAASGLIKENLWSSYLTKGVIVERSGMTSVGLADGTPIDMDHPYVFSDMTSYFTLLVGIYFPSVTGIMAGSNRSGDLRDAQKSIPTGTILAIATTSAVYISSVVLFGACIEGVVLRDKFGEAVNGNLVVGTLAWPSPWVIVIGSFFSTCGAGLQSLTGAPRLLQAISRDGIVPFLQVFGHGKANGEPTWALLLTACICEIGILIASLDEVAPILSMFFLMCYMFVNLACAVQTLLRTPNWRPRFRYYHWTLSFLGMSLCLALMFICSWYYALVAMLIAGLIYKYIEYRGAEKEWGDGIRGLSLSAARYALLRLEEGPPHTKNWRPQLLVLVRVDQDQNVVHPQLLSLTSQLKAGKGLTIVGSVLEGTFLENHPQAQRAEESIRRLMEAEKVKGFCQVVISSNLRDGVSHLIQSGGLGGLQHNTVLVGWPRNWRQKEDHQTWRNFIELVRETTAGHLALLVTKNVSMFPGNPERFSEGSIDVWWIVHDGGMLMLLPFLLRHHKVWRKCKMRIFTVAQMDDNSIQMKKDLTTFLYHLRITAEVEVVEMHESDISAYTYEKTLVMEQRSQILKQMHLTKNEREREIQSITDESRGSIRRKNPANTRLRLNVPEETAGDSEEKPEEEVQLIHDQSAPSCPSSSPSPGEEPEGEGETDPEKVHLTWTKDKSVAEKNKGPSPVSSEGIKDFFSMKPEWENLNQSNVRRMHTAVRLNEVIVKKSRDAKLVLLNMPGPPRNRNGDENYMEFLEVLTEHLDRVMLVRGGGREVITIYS
KCNQ1 act: potentiates or activates the human KCNQ1 potassium channel; 310,000 compounds, 0.35% hits; CHO-K1 KCNQ1, thallium flux FluxOR fluorescence; stronger effect = higher value; B-score at 10 µM; P51787;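 active = fluorescence ratio B-score, a plate-corrected score, at least three library SD, with initial intensity B-score within 5 SD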
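System: Stable KCNQ1 CHO-K1 line | Incubation: 90 min dye loading and 20 min compound exposure, both at room temperature | Measure: Ratio B score | Medium: Assay buffer for compound exposure, DMSO matched across wells | Compound dosing: Single-concentration screen | Probe or stimulus: K+/Tl+ depolarizing stimulus | Measured by: Kinetic FluxOR fluorescence, 10 s baseline plus 110 s post-stimulus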
KCNK3 inh: human KCNK3 channel inhibition, primary screen; CHO-KCNK3 thallium flux, FluxOR fluorescence; stronger effect = lower value; O14649; B-score at 10 µM; 340,000 compounds, 0.84% hits;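 active = B-score under library mean minus 4 SD, starting fluorescence ratio at most library mean plus 5 SD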;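 also: more negative B-score means stronger inhibition of thallium flux through KCNK3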
KCNQ1 inh: human KCNQ1 channel inhibition. P51787. CHO-K1 KCNQ1, FluxOR thallium flux fluorescence; stronger effect = higher value. B-score at 10 µM. 310,000 compounds, 1.3% hits. AID 2642;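 active = compounds whose thallium flux B-score, printed positive for inhibition, exceeds three library SD while starting fluorescence stays within three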;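 also: channel opened by potassium depolarization with thallium stimulus after 20 min compound exposure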
KCC2 sec1: KCC2 (human) modulation, secondary assay; AID 1713; 3,700 compounds, 15% hits; shares compounds with Cl transport mod; HEK293-KCC2, thallium flux, FluoZin2 fluorescence; stronger effect = higher value; normalised thallium flux (F/F0 slope) at 10 µM;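 active = thallium flux slope above the same plate's solvent-only control mean plus 3 SD; inconclusive = the two replicate wells disagree; inactive = no significant difference from solvent-only control wells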
KCC2 bumet counter: bumetanide-insensitive thallium flux in KCC2 cells with ouabain, counter-screen. shares compounds with Cl transport mod. 3,700 compounds, 49% hits. AID 1714. HEK293-KCC2 + bumetanide/ouabain, thallium flux FluoZin2; stronger effect = higher value. normalized thallium flux at 10 µM;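 active = thallium entry rate above the same plate's blocked-transporter control wells by more than 3 SD; inconclusive = the two repeat wells disagree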;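 also: raw slope of fluorescence over initial fluorescence between 10 and 20 s after thallium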
KCC2 sec2: KCC2 (human) modulation, second secondary assay; 3,700 compounds, 23% hits; normalized thallium flux at 10 µM; HEK293-KCC2, thallium flux FluoZin2 fluorescence; actives lie on both sides; F/F0 rise rate, 10–20 s post-thallium; shares compounds with Cl transport mod;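 active = thallium flux slope more than 3 SD above or below the plate's solvent-only control mean, mostly below; inconclusive = the two repeat wells disagreed; inactive = no significant shift from solvent-only controls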;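 also: raw slope with 0.1% DMSO as baseline and bumetanide as block control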
HEK293 Tl flux: parental HEK flux effect, counter-screen. shares compounds with Cl transport mod. HEK293 parental cells, thallium flux FluoZin2, ouabain; baseline-ratio fluorescence slope, 10–20 s after thallium. thallium flux rate (normalised fluorescence) at 10 µM. 3,700 compounds, 46% hits. AID 1716;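 active = thallium flux rate significantly above the same plate's solvent-only control wells, beyond their mean plus 3 SD; inconclusive = the two replicate wells gave conflicting results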
KCC2 retest ouab: KCC2 (human) modulation, ouabain retest | shares compounds with Cl transport mod | HEK293-KCC2, thallium flux FluoZin2 fluorescence; bidirectional: low = inhibitor, high = activator | raw Tl+ flux slope (below DMSO = inhibition, above = activation) at 10 µM | 3,700 compounds, 48% hits;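 active = thallium flux slope beyond 3 SD from same-plate DMSO control mean in most replicates, usually higher, sometimes lower; inconclusive = repeat tests gave conflicting results; inactive = no significant difference from controls in most replicates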;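 also: slope of initial-normalized fluorescence between seconds 10 and 20 after thallium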
HEK293 Tl flux2: parental HEK flux effect, counter-screen 2; thallium flux slope at 10 µM; shares compounds with Cl transport mod; HEK293 parental, thallium flux FluoZin-2 fluorescence slope; 3,700 compounds, 33% hits;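 active = thallium flux slope above the same plate's solvent-control mean plus 3 SD in both duplicate wells; inconclusive = duplicate wells that disagreed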;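 also: run without ouabain in cells lacking the KCC2 cotransporter; slope of fluorescence scaled to its starting value between 10 and 20 s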
* marks the source's active call; other numbers are inactive results; i = inactive; u = inconclusive; x = no result shown. An excerpt weighted towards active compounds, which were near 4.1% of everything screened.

SMILES | hERG protect | KCNK9 inh | Cl transport mod | KCNQ1 act | KCNK3 inh | KCNQ1 inh | KCC2 sec1 | KCC2 bumet counter | KCC2 sec2 | HEK293 Tl flux | KCC2 retest ouab | HEK293 Tl flux2
O=C(OC1CCc2ccccc2C1=O)c1ccccc1O (stereo not given) | x | x | -3.8* | x | i | x | 0.0087 | u | 0.027* | 0.0075 | 0.013* | 0.011
COc1ccc(CCNC(=O)C2CCN(S(C)(=O)=O)CC2)cc1 | -3 | i | -3.4* | i | i | i | 0.0075 | 0.004 | 0.027 | 0.0074 | 0.019 | 0.0095
CCCCn1c(NCc2ccccc2O)nc2ccccc21 | -11 | i | -1.4 | i | i | i | x | x | x | x | x | x
COc1ccccc1NC(=O)COc1ccccc1C(=O)c1cnn(-c2ccccc2)c1 | -8 | i | 0.58 | i | i | i | x | x | x | x | x | x
CC(=O)C12OC(C)(C)OC1CC1C3CCC4=CC(=O)C=CC4(C)C3(F)C(O)CC12C (stereo not given) | x | x | x | x | i | x | x | x | x | x | x | x
O=C(Nc1nnc(-c2cccc(F)c2)s1)Nc1ccccc1F | -6 | i | 3.8* | i | i | i | 0.0064 | 0.0048 | 0.031 | 0.0074 | 0.02 | 0.011
CC(C)c1ccc(NC2CCCN(C(=O)CCc3cn[nH]c3)C2)cc1 (stereo not given) | -2 | i | x | i | i | i | x | x | x | x | x | x
COc1ccc([C@H]2CC(=O)C=C(c3ccc(Cl)c(C(F)(F)F)c3)C2)cc1 | x | x | x | x | i | x | x | x | x | x | x | x
CN(C)S(=O)(=O)c1cc(NC(=O)CSc2ncc(C(F)(F)F)cc2Cl)ccc1Cl | -3 | i | 50* | i | i | i | 0.0078 | 0.0047 | u | 0.0075 | 0.019 | 0.011
Cc1cc(C)c(C#N)c(Nc2ccccc2)n1 | -7 | i | 1.1 | i | i | i | x | x | x | x | x | x
Fc1c(F)c(F)c(/C=N/NC(=S)Nc2cccnc2)c(F)c1F | -5 | i | 19* | i | i | i | 0.0099 | 0.03* | 0.036 | 0.015* | u | u
O=C(Cn1c(CO)nc2ccccc21)NCCc1ccc(F)cc1 | -8 | i | 0.74 | i | i | i | x | x | x | x | x | x
Cc1ccc2c(c1)C(c1ccc(O)cc1)(c1ccc(O)cc1)C(=O)N2C | -10 | i | 3.7* | i | i | i | 0.011 | 0.0069 | 0.031 | 0.0073 | 0.036 | u
N#Cc1nc(COc2ccccc2F)oc1N1CCCCCC1 | x | x | x | x | i | x | x | x | x | x | x | x
COc1cc(/C=N\Nc2nncn2N)ccc1OC(C)=O | -3 | i | x | i | i | i | x | x | x | x | x | x
COc1ccc(OC)c(/C(O)=C/C(=O)C(=O)Nc2cc(C)ccc2OC)c1 | -5 | i | 4* | i | i | i | 0.0058 | 0.022* | 0.036 | 0.016* | 0.027* | 0.018*
